How the values were obtained:
[1] = Antiviral activity against Influenza A virus A/WSN/33(H1N1) infected in MDCK cells expressing ST6Gal 1 preincubated with virus and cells for 30 mins followed viral infection measured after 2 to 3 days by naphthalene black dye-based plaque reduction assay; format: functional, cell-based, Influenza A virus (A/WSN/1933(H1N1))
[2] = Selectivity index, ratio of CC50 for MDCK cells to EC50 for Influenza A virus A/WSN/33 (H1N1); format: toxicity; conditions: dog, read-out: Ratio CC50/EC50
[3] = test system: Influenza A virus; test: Inhibition of Influenza A virus AM2 proton channel expressed in Xenopus laevis frog oocytes at 100 uM after 2 mins by electrophysiological two-electrode voltage clamp assay; format: cell-based
Outline: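 Two-electrode voltage clamp on oocytes microinjected with RNA for AM2-WT or AM2-S31N. Compound at 100 µM for 2 min at pH 5.5. Read-out is percent inhibition of AM2 current, mean of three independent measurements.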

[4] = test system: MDCK; test: Cytotoxicity against MDCK cells after 48 hrs by neutral red uptake assay; format: cell-based, Canis lupus familiaris; conditions: dog
Outline: (§1)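 Serially diluted compound in serum-free DMEM for 48 h at 37 °C, 5% CO2. Neutral red 40 µg/mL for 4 h, absorbance read at 540 nm. CC50 from variable-slope dose-response fit.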

[5] = test system: A549; test: Cytotoxicity against human A549 cells after 48 hrs by neutral red uptake assay; format: cell-based; conditions: a549, 48 h; outline: as §1
[6] = test system: Influenza A virus; test: Antiviral activity against Influenza A virus A/Switzerland/9715293/2013 (H3N2) infected in MDCK cells expressing ST6Gal 1 preincubated with virus and cells for 30 mins followed viral infection measured after 2 to 3 days by naphthalene black dye-based plaque reduction assay; format: functional, cell-based
[7] = Selectivity index, ratio of CC50 for human A549 cells to EC50 for Influenza A virus A/Texas/04/2009 (H1N1); format: toxicity; conditions: read-out: Ratio CC50/EC50
[8] = test system: Influenza A virus; test: Antiviral activity against Influenza A virus A/Denmark/524/2009 (H1N1) infected in MDCK cells expressing ST6Gal 1 preincubated with virus and cells for 30 mins followed viral infection measured after 2 to 3 days by naphthalene black dye-based plaque reduction assay; format: functional, cell-based
[9] = Selectivity index, ratio of CC50 for human A549 cells to EC50 for Influenza A virus A/Washington/29/2009 (H1N1); format: toxicity; conditions: read-out: Ratio CC50/EC50
[10] = Antiviral activity against Influenza A virus A/Denmark/528/2009(H1N1) infected in MDCK cells expressing ST6Gal 1 preincubated with virus and cells for 30 mins followed viral infection measured after 2 to 3 days by naphthalene black dye-based plaque reduction assay; format: functional, cell-based
[11] = Selectivity index, ratio of CC50 for human A549 cells to EC50 for Influenza A virus A/Denmark/528/2009 (H1N1); format: toxicity; conditions: read-out: Ratio CC50/EC50
[12] = Selectivity index, ratio of CC50 for human A549 cells to EC50 for Influenza A virus A/WSN/33(H1N1); format: toxicity; conditions: read-out: Ratio CC50/EC50
[13] = Antiviral activity against Influenza A virus A/Texas/04/2009(H1N1) infected in MDCK cells expressing ST6Gal 1 preincubated with virus and cells for 30 mins followed viral infection measured after 2 to 3 days by naphthalene black dye-based plaque reduction assay; format: functional, cell-based
[14] = Antiviral activity against Influenza A virus A/California/07/2009(H1N1) infected in MDCK cells expressing ST6Gal 1 preincubated with virus and cells for 30 mins followed viral infection measured after 2 to 3 days by naphthalene black dye-based plaque reduction assay; format: functional, cell-based
[15] = Selectivity index, ratio of CC50 for human A549 cells to EC50 for Influenza A virus A/Denmark/524/2009 (H1N1); format: toxicity; conditions: read-out: Ratio CC50/EC50
[16] = Selectivity index, ratio of CC50 for human A549 cells to EC50 for Influenza A virus A/California/07/2009 (H1N1); format: toxicity; conditions: read-out: Ratio CC50/EC50
[17] = Antiviral activity against Influenza A virus A/Washington/29/2009(H1N1) infected in MDCK cells expressing ST6Gal 1 preincubated with virus and cells for 30 mins followed viral infection measured after 2 to 3 days by naphthalene black dye-based plaque reduction assay; format: functional, cell-based
Outline: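 Plaque reduction assay in MDCK cells expressing ST6Gal I instead of regular MDCK cells. Virus stocks were grown in MDCK cells with 2 µg/ml N-acetyl trypsin, harvested at 2 days and clarified, then titered by plaque assay on ST6Gal I-expressing MDCK cells.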

[18] = Selectivity index, ratio of CC50 for human A549 cells to EC50 for Influenza A virus A/Switzerland/9715293/2013 (H3N2); format: toxicity; conditions: read-out: Ratio CC50/EC50

C[Si](C)(C)c1ccc(CNC23CC4CC(CC(C4)C2)C3)cc1
EC50 [1]: 4.8 µM
selectivity ratio [2]: 1.7
inhibition [3]: 21.8%
CC50 [4]: 8 µM

C[Si](C)(C)c1ccc(CNC23CC4CC(CC(O)(C4)C2)C3)cc1
EC50 ([1]; Influenza A virus, MDCK): 0.4 µM
CC50 [5]: 73.2 µM
EC50 [6]: 0.7 µM
selectivity ratio [7]: 122
EC50 [8]: 0.6 µM
selectivity ratio [2]: 102
selectivity ratio [9]: 52.3
EC50 [10]: 3 µM
selectivity ratio [11]: 24.4
selectivity ratio [12]: 183
EC50 [13]: 0.6 µM
EC50 [14]: 1.2 µM
inhibition [3]: 9.5%
selectivity ratio [15]: 122
CC50 [4]: 40.7 µM
selectivity ratio [16]: 61
EC50 [17]: 1.4 µM
selectivity ratio [18]: 105

CC(C)(C)c1ccc(CNC23CC4CC(CC(O)(C4)C2)C3)cc1
EC50 [1]: 2.5 µM
selectivity ratio [2]: 12.8
inhibition [3]: 22.3%
CC50 [4]: 32 µM

CC(C)[Si](c1ccc(CNC23CC4CC(CC(O)(C4)C2)C3)cc1)(C(C)C)C(C)C
EC50 ([1]; Influenza A virus, MDCK): > 10 µM
inhibition [3]: 17.8%
CC50 [4]: 11.4 µM

C[Si](C)(C)c1ccc(CNC23CC4CC(CC(C4)C2)C3)nc1
EC50 [1]: 3.4 µM
selectivity ratio [2]: 3
inhibition [3]: 5.9%
CC50 [4]: 10.3 µM

CC(C)(C)c1ccc(CNC23CC4CC(CC(C4)C2)C3)cc1
EC50 [1]: 3.5 µM
selectivity ratio [2]: 3.7
inhibition [3]: 9.9%
CC50 [4]: 12.8 µM

C[Si](C)(c1ccccc1)c1ccc(CNC23CC4CC(CC(O)(C4)C2)C3)cc1
EC50 [1]: 5.9 µM
selectivity ratio [2]: 2.3
inhibition [3]: 33.6%
CC50 [4]: 13.3 µM

CC[Si](C)(C)c1ccc(CNC23CC4CC(CC(O)(C4)C2)C3)cc1
inhibition [3]: 18.2%
CC50 [4]: 21.8 µM

Source: ChEMBL document CHEMBL4033658, “Design and expeditious synthesis of organosilanes as potent antivirals targeting multidrug-resistant influenza A viruses” (Eur J Med Chem, 2017)
